Test results published in ChEMBL document CHEMBL2384900, “Synthesis and cytotoxicity of oligomycin A derivatives modified in the side chain” (Bioorg Med Chem, 2013).
pIC50: −log10 of the molar value.

Key:
Streptomyces fradiae [1] = assay: Antibacterial activity against Streptomyces fradiae ATCC 19609 at 0.1 nmol/disk after 24 hrs; type: functional
Summary of the method: (§1)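 Disk diffusion assay. Streptomyces fradiae spores are mixed into MG soft agar (0.7% agar, pH 7.5) and poured over MG agar plates (2% agar), 10⁷ spores per dish. After the agar sets, paper disks impregnated with compound are placed on the plates. Plates are incubated 24 h at 28 °C, and the diameter of the growth-inhibition halo around each disk is measured.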

HCT-116 = assay: Cytotoxicity against human HCT116 cells after 72 hrs by MTT assay; type: functional, cell-based; settings: HCT-116, 72 h
Summary of the method: (§2)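 Cells are exposed to compound for 72 h, and viability is then read by MTT assay. IC50 is reported as the mean of 3 independent measurements with SD. hFB-hTERT6 is a non-malignant human skin fibroblast line.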

K562 = assay: Cytotoxicity against human K562 cells after 72 hrs by MTT assay; type: functional, cell-based; settings: K562, 72 h; summary of the method: as §2
[2] = Cytotoxicity against human hFB-hTERT6 cells after 72 hrs by MTT assay; type: cell-based; settings: hFB-hTERT6, 72 h; summary of the method: as §2
Streptomyces fradiae [3] = assay: Antibacterial activity against Streptomyces fradiae ATCC 19609 at 1 nmol/disk after 24 hrs; type: functional; summary of the method: as §1
Streptomyces fradiae [4] = assay: Antibacterial activity against Streptomyces fradiae ATCC 19609 at 10 nmol/disk after 24 hrs; type: functional; summary of the method: as §1
Streptomyces fradiae [5] = assay: Antibacterial activity against Streptomyces fradiae ATCC 19609 at 100 nmol/disk after 24 hrs; type: functional; summary of the method: as §1
Streptomyces fradiae [6] = assay: Antibacterial activity against Streptomyces fradiae ATCC 19609 at 0.001 nmol/disk after 24 hrs; type: functional
Summary of the method: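 Disk diffusion on S. fradiae: spore suspension mixed into MG soft agar (0.7%), pH 7.5, poured over MG agar (2%) at 10⁷ spores per dish; after solidification, paper disks carrying test compound laid on lawn; grown 24 h at 28 °C; growth-inhibition halo diameter around disks measured.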

Compound | diameter of the inhibition zone (DIZ) (Streptomyces fradiae [1]) [mm] | pIC50 (HCT-116) | pIC50 (K562) | pIC50 [2] | diameter of the inhibition zone (DIZ) (Streptomyces fradiae [3]) [mm] | diameter of the inhibition zone (DIZ) (Streptomyces fradiae [4]) [mm] | diameter of the inhibition zone (DIZ) (Streptomyces fradiae [5]) [mm] | diameter of the inhibition zone (DIZ) (Streptomyces fradiae [6]) [mm]
CC[C@H]1/C=C/C=C/C[C@@H](C)[C@H](O)[C@@](C)(O)C(=O)[C@@H](C)[C@H](O)[C@@H](C)C(=O)[C@@H](C)[C@H](O)[C@@H](C)/C=C/C(=O)O[C@@H]2[C@H](C)[C@H](CC1)O[C@]1(CC[C@H](C)[C@H](C[C@@H](C)OS(C)(=O)=O)O1)[C@H]2C | 9.5 | 5.19 | 5.24 | – | – | – | – | –
CC[C@H]1/C=C/C=C/C[C@@H](C)[C@H](O)[C@@](C)(O)C(=O)[C@@H](C)[C@H](O)[C@@H](C)C(=O)[C@@H](C)[C@H](O)[C@@H](C)/C=C/C(=O)O[C@@H]2[C@H](C)[C@H](CC1)O[C@]1(CC[C@H](C)[C@H](C[C@H](C)N=[N+]=[N-])O1)[C@H]2C | – | 6.70 | 6.85 | 5.72 | 7.5 | – | – | –
CC[C@H]1/C=C/C=C/C[C@@H](C)[C@H](O)[C@@](C)(O)C(=O)[C@@H](C)[C@H](O)[C@@H](C)C(=O)[C@@H](C)[C@H](O)[C@@H](C)/C=C/C(=O)O[C@@H]2[C@H](C)[C@H](CC1)O[C@]1(CC[C@H](C)[C@H](C[C@H](C)n3cc(-c4ccccc4)nn3)O1)[C@H]2C | 7.5 | – | 6.82 | 5.52 | – | – | – | –
CC[C@H]1/C=C/C=C/C[C@@H](C)[C@H](O)[C@@](C)(O)C(=O)[C@@H](C)[C@H](O)[C@@H](C)C(=O)[C@@H](C)[C@H](O)[C@@H](C)/C=C/C(=O)O[C@@H]2[C@H](C)[C@H](CC1)O[C@]1(CC[C@H](C)[C@H](C[C@H](C)n3cc(C(=O)OC)nn3)O1)[C@H]2C | – | – | 6.82 | 5.70 | – | 8 | – | –
CC[C@H]1/C=C/C=C/C[C@@H](C)[C@H](O)[C@@](C)(O)C(=O)[C@@H](C)[C@H](O)[C@@H](C)C(=O)[C@@H](C)[C@H](O)[C@@H](C)/C=C/C(=O)O[C@@H]2[C@H](C)[C@H](CC1)O[C@]1(CC[C@H](C)[C@H](C[C@H](C)n3cc(C(=O)O)nn3)O1)[C@H]2C | – | – | < 4.90 | < 4.30 | – | – | 8 | –
CC[C@H]1/C=C/C=C/C[C@@H](C)[C@H](O)[C@@](C)(O)C(=O)[C@@H](C)[C@H](O)[C@@H](C)C(=O)[C@@H](C)[C@H](O)[C@@H](C)/C=C/C(=O)O[C@@H]2[C@H](C)[C@H](CC1)O[C@]1(CC[C@H](C)[C@H](C[C@H](C)n3cc(C(=O)NCCN(C)C)nn3)O1)[C@H]2C | – | 6.15 | 6.66 | 5.70 | 8 | – | – | –
CC[C@@H]1/C=C/C=C/C[C@H](C)[C@H](O)[C@](C)(O)C(=O)[C@H](C)[C@@H](O)[C@H](C)C(=O)[C@H](C)[C@@H](O)[C@H](C)/C=C/C(=O)O[C@H]2[C@@H](C)[C@@H](CC1)O[C@@]1(CC[C@@H](C)[C@@H](C[C@H](C)O)O1)[C@@H]2C [OLIGOMYCIN A] | – | 6.00 | 6.80 | 5.12 | – | – | – | 10
